Test results from ChEMBL document CHEMBL5678802, “Small-molecule p21-activated kinase inhibitor PF-3758309 is a potent inhibitor of oncogenic signaling and tumor growth” (Proc Natl Acad Sci U S A, 2010).
The source made the active and inactive calls. The calls are words filed in the database; no cut-off is given here.

Experiments:
HCC1954 = assay: Antiproliferative activity against human HCC1954 cells assessed as inhibition of cell proliferation incubated for 3 days by CellTiter-Glo Luminescent Cell Viability Assay; assay type: functional, cell-based; conditions: HCC1954, 72 h
Outline: (§1)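 Cancer cell lines seeded in 384-well plates on day 1; compound added on day 2 and left for 3 days. On day 5 all medium was aspirated, and viable cells were quantified by CellTiter-Glo luminescence, which measures cellular ATP. Dose-dependent effects on proliferation were determined.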

NCI-H358 = assay: Inhibition of anchorage independent cell growth in human NCI-H358 cells incubated for 6 days by Alamar blue reagent based fluorescence plate reader analysis; assay type: functional; conditions: NCI-H358, 144 h
[1] = Inhibition of YFP/YFP variant coding sequence fused ARF1/gamma-COP (unknown origin) expressed in HEK293 cells incubated for 8 to 24 hrs by fluorescence based analysis; assay type: cell-based, Homo sapiens
NCI-H1734 = assay: Antiproliferative activity against human NCI-H1734 cells assessed as inhibition of cell proliferation incubated for 3 days by CellTiter-Glo Luminescent Cell Viability Assay; assay type: functional, cell-based; conditions: NCI-H1734, 72 h
Outline: (§2)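 Cells of each line were plated in 384-well plates on day 1 and exposed to compound from day 2 for 3 days. On day 5 all medium was aspirated. Viable cell number was read by CellTiter-Glo luminescence, which quantifies cellular ATP.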

HCT-116 [2] = assay: Antitumor activity against human HCT-116 cells xenografted in nude mouse assessed as reduction in BAD phosphorylation at S112 residue at 15 to 150 mg/kg/day administered via pump for 18 hrs by Reverse-Phase protein array analysis; assay type: functional, organism-based; conditions: dose 15-150 mg/kg/day
[3] = target: Serine/threonine-protein kinase D1 (Homo sapiens) (UniProt Q15139); assay: Inhibition of human PKCmu in presence of ATP relative to control; conditions: concentration not given here
Serine/threonine-protein kinase D1 (Homo sapiens), sequence (Q15139 whole entry): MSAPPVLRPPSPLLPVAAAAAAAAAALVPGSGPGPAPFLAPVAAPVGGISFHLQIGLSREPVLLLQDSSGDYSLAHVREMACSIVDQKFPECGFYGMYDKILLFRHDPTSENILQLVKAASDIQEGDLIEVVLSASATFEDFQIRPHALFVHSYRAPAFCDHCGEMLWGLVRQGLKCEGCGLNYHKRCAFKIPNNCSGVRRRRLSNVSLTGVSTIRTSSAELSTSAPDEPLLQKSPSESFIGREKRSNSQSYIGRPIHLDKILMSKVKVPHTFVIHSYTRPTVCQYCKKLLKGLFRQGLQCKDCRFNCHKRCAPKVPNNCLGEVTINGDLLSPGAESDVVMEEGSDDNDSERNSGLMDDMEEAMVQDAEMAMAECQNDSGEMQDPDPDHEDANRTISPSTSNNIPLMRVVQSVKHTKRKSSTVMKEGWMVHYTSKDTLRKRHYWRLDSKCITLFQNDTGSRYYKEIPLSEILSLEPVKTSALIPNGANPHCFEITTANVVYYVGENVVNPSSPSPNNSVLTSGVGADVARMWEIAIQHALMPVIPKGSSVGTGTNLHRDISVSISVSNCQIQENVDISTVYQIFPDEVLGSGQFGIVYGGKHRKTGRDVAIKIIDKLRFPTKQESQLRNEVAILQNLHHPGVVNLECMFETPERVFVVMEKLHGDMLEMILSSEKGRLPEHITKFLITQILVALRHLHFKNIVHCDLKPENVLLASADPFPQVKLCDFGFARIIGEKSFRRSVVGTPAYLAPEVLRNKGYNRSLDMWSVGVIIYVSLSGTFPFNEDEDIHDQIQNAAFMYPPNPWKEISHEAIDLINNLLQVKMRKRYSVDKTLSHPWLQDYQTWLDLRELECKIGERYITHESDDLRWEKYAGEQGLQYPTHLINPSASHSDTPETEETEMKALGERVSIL

[4] = target: High affinity nerve growth factor receptor (Homo sapiens, UniProt P04629); assay: Inhibition of human TRKa in presence of ATP
High affinity nerve growth factor receptor, sequence (P04629 whole entry): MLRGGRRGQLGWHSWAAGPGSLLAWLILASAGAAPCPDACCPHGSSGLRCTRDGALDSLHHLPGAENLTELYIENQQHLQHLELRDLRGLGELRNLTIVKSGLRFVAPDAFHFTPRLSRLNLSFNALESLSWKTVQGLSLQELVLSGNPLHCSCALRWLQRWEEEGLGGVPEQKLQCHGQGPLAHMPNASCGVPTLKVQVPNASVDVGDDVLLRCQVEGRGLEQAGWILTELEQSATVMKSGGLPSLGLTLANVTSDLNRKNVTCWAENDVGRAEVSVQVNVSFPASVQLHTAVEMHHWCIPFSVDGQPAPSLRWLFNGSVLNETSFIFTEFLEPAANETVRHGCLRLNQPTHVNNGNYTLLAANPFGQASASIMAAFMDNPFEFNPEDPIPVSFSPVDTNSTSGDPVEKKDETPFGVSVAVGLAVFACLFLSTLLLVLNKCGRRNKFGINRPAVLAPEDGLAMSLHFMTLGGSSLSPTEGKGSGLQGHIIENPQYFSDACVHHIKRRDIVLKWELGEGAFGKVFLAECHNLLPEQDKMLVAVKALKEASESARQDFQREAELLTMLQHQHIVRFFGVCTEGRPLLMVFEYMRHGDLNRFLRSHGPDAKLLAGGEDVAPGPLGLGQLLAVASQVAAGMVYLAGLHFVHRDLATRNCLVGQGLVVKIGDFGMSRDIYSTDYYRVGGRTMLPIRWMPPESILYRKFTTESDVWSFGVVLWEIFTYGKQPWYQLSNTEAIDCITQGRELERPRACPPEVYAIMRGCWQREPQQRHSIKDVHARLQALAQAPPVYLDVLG

NCI-H1573 = assay: Inhibition of anchorage independent cell growth in human NCI-H1573 cells incubated for 6 days by Alamar blue reagent based fluorescence plate reader analysis; assay type: functional; conditions: NCI-H1573, 144 h
[5] = target: Tyrosine-protein kinase Fgr (Homo sapiens, UniProt P09769); assay: Inhibition of human FGR in presence of ATP
Tyrosine-protein kinase Fgr, sequence (P09769 whole entry): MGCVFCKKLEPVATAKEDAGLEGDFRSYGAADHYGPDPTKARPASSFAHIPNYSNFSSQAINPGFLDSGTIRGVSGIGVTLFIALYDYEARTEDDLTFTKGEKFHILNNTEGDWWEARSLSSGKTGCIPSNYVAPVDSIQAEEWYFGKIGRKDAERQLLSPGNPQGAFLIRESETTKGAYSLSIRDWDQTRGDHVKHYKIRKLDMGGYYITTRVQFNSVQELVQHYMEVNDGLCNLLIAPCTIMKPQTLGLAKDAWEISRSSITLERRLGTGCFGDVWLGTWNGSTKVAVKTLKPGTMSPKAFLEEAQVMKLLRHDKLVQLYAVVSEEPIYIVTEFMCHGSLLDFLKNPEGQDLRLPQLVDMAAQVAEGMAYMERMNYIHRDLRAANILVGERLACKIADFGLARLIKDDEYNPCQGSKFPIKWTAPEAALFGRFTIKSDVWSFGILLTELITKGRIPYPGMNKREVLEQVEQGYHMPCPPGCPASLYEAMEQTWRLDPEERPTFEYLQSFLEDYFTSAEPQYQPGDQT

[6] = Drug concentration in nude mouse plasma xenografted with human HCT-116 cells at 3.3 mg/kg administered via pump for 9 days by LC-MS/MS analysis; assay type: ADME, organism-based; conditions: time 9 day
HCT-116 [7] = assay: Antitumor activity against human HCT-116 cells xenografted in nude mouse assessed as reduction in MEK1 phosphorylation at S221 residue at 15 to 150 mg/kg/day administered via pump for 18 hrs by Reverse-Phase protein array analysis; assay type: functional, organism-based; conditions: dose 15-150 mg/kg/day
[8] = Cytotoxicity against primary hepatocyte (unknown origin) assessed as inhibition of cell proliferation incubated for 3 days by CellTiter-Glo Luminescent Cell Viability Assay; assay type: toxicity, cell-based; conditions: primary hepatocytes
HPAC = assay: Antiproliferative activity against human HPAC cells assessed as inhibition of cell proliferation incubated for 3 days by CellTiter-Glo Luminescent Cell Viability Assay; assay type: functional, cell-based; conditions: 72 h; outline: as §1
HEK293 = assay: Inhibition of YFP/YFP variant coding sequence fused Mnk1/p38alpha (unknown origin) expressed in HEK293 cells incubated for 8 to 24 hrs by fluorescence based analysis; assay type: cell-based; conditions: Homo sapiens, time 8-24 hrs
DAN-G = assay: Antiproliferative activity against human DAN-G cells assessed as inhibition of cell proliferation incubated for 3 days by CellTiter-Glo Luminescent Cell Viability Assay; assay type: functional, cell-based; conditions: 72 h; outline: as §1
[9] = target: T1, cGMP-dependent protein kinase 1 (Homo sapiens, UniProt Q13976); assay: Inhibition of human PRKG1 in presence of ATP
T1 sequence (Q13976 whole entry): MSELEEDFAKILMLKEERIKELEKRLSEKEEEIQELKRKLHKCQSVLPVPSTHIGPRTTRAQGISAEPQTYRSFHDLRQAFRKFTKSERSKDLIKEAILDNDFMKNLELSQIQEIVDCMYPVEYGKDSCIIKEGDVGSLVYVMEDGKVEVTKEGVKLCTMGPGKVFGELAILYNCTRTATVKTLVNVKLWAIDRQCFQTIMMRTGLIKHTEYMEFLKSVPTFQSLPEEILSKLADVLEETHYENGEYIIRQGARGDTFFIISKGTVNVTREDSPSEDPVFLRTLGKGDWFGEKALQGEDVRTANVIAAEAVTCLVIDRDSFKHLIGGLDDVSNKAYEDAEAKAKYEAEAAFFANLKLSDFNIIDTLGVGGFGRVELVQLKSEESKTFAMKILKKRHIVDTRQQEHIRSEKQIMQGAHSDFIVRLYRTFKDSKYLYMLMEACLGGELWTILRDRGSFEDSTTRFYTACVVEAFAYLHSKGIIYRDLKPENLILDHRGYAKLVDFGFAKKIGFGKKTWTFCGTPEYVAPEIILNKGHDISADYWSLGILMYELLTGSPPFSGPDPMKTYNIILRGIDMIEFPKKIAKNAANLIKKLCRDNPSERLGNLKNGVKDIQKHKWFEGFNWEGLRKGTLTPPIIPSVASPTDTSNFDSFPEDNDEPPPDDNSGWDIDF

[10] = target: Ribosomal protein S6 kinase alpha-1 (Homo sapiens, UniProt Q15418); assay: Inhibition of human RSK1 in presence of ATP by cellular assay
Ribosomal protein S6 kinase alpha-1, sequence (Q15418 whole entry): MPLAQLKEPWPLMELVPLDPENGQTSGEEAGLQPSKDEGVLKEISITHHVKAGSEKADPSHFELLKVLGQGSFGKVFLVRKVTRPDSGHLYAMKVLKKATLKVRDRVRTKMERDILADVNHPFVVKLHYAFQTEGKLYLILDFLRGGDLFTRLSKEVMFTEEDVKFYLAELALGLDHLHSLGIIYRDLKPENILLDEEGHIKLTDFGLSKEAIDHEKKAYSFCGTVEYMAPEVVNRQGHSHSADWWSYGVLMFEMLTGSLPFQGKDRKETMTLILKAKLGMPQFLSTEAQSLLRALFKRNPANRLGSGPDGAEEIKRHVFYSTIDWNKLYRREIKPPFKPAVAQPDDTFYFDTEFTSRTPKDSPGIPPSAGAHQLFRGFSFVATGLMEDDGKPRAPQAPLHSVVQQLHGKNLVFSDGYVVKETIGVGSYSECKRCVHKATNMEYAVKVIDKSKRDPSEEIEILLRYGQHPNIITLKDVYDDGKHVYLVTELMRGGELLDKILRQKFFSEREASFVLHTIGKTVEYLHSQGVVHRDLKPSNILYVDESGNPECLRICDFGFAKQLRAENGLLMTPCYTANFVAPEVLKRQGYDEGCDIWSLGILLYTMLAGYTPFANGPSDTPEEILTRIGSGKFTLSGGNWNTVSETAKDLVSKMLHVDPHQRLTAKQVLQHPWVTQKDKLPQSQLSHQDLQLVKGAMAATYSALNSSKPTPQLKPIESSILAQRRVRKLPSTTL

NCI-H1755 = assay: Antiproliferative activity against human NCI-H1755 cells assessed as inhibition of cell proliferation incubated for 3 days by CellTiter-Glo Luminescent Cell Viability Assay; assay type: functional, cell-based; conditions: NCI-H1755, 72 h; outline: as §2
HCT-116 [11] = assay: Induction of cell cycle arrest in human HCT-116 cells assessed as accumulation of cells at S phase at 100 nM measured after 48 hrs by fluorescence activated cell sorter analysis (reference value: 26.15%); assay type: functional
[12] = target: T2, Protein kinase C beta type (Homo sapiens, UniProt P05771); assay: Inhibition of human PKCbeta-II in presence of ATP relative to control; conditions: concentration not given here
Target sequence in this assay (P05771 2-671 limits assumed): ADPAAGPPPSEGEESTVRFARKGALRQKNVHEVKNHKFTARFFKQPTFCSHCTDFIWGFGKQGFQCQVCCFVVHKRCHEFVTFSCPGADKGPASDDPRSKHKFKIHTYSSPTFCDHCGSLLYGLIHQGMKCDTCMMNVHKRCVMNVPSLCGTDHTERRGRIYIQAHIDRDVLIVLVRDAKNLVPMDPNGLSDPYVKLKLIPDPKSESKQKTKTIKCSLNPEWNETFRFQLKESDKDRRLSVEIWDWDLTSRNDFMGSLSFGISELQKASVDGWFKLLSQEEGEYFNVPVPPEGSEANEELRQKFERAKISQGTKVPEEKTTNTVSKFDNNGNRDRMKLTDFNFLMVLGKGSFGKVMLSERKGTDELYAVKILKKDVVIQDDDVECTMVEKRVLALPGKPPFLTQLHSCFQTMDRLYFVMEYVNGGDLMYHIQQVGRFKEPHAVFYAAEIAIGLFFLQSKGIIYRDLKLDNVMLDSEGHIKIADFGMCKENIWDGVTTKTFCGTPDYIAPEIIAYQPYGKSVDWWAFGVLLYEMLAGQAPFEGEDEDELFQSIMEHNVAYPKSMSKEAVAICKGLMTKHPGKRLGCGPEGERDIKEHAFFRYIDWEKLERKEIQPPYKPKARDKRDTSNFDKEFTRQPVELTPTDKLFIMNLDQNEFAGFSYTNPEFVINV

[13] = target: T2, Protein kinase C beta type; assay: Inhibition of human PKCbeta1 in presence of ATP
Target sequence in this assay (P05771 whole entry): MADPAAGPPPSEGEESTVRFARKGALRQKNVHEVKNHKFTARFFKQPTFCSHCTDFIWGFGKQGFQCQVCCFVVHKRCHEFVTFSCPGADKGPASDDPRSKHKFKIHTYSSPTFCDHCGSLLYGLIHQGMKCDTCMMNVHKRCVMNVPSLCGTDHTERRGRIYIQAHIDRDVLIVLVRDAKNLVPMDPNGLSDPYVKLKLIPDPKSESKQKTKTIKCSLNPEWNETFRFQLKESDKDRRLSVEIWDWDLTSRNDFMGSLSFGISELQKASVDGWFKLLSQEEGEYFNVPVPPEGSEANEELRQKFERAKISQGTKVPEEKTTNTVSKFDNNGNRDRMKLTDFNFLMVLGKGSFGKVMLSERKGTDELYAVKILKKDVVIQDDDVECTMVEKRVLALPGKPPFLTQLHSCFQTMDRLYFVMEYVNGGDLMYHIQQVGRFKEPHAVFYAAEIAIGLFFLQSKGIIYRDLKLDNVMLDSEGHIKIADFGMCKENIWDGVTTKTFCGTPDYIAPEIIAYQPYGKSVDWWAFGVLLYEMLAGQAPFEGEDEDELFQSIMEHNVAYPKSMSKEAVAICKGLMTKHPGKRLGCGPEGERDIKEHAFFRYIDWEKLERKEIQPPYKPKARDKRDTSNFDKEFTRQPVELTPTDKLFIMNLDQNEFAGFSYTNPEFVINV

SW1990 = assay: Antiproliferative activity against human SW1990 cells assessed as inhibition of cell proliferation incubated for 3 days by CellTiter-Glo Luminescent Cell Viability Assay; assay type: functional, cell-based; conditions: SW1990, 72 h; outline: as §2
SW948 = assay: Antiproliferative activity against human SW948 cells assessed as inhibition of cell proliferation incubated for 3 days by CellTiter-Glo Luminescent Cell Viability Assay; assay type: functional, cell-based; conditions: SW948, 72 h; outline: as §2
NCI-H716 = assay: Antiproliferative activity against human NCI-H716 cells assessed as inhibition of cell proliferation incubated for 3 days by CellTiter-Glo Luminescent Cell Viability Assay; assay type: functional, cell-based; conditions: NCI-H716, 72 h; outline: as §2
COLO 205 = assay: Antiproliferative activity against human COLO 205 cells assessed as inhibition of cell proliferation incubated for 3 days by CellTiter-Glo Luminescent Cell Viability Assay; assay type: functional, cell-based; conditions: COLO 205, 72 h; outline: as §1
PANC-1 = assay: Antiproliferative activity against human PANC-1 cells assessed as inhibition of cell proliferation incubated for 3 days by CellTiter-Glo Luminescent Cell Viability Assay; assay type: functional, cell-based; conditions: PANC-1, 72 h; outline: as §2

IC50 (HCC1954): 0.33 nM
IC50 (NCI-H358): 7.7 nM
IC50 [1]: 7.9 nM
IC50 (NCI-H1734): 4.1 nM
inhibition [3]: 96%
IC50 [4]: 513 nM
IC50 (NCI-H1573): 2.37 nM
IC50 [5]: 23.4 nM
concentration at 216 h [6]: 37 ng/mL
IC50 [9]: 34 nM
IC50 [10]: 543 nM
IC50 (NCI-H1755): 15 nM
inhibition [12]: 90%
IC50 [13]: 280 nM
IC50 (SW1990): 127 nM
IC50 (SW948): 4.3 nM
IC50 (NCI-H716): 11 nM
IC50 (COLO 205): 2.8 nM
IC50 (PANC-1): 856 nM
Structure (SMILES): Cc1nc(Nc2n[nH]c3c2CN(C(=O)N[C@H](CN(C)C)c2ccccc2)C3(C)C)c2sccc2n1 [PF-03758309]
Activity (HCT-116 [2]): Active
Activity (HCT-116 [7]): Active
IC50 at 3 days [8]: > 1000 nM
IC50 (HPAC): 265 nM
inhibition (HEK293): Active
IC50 (DAN-G): 518 nM
Activity (HCT-116 [11]): 14.37%
